For experiment [1], the target named is Botulinum neurotoxin type A (Clostridium botulinum (strain Hall / ATCC 3502 / NCTC 13319 / Type A)) (UniProt P0DPI1). Put plainly: Inhibition of Clostridium botulinum Hall BoNT/A-mediated paralysis in CD1 mouse phrenic nerve hemidiaphragm assessed as time required to 50% loss of twitch tension at 20 uM measured upto 5 hrs (reference value: 62 mins).
Experiment [2] has as its target Botulinum neurotoxin type A (Clostridium botulinum (strain Hall / ATCC 3502 / NCTC 13319 / Type A), UniProt P0DPI1). Put plainly: Inhibition of Clostridium botulinum Hall BoNT/A protease activity using Ac-SNKTRIDEANQRATKML-NH2 as substrate after 5 mins by RP-HPLC analysis. Summed up:
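HPLC-based BoNT/A protease assay; percent inhibition measured at nine compound concentrations, with IC50 derived by curve fitting.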

Experiment [3] deals with Botulinum neurotoxin type A (Clostridium botulinum (strain Hall / ATCC 3502 / NCTC 13319 / Type A)) (UniProt P0DPI1). Put plainly: Inhibition of Clostridium botulinum Hall BoNT/A-mediated paralysis in CD1 mouse phrenic nerve hemidiaphragm assessed as time required to 50% loss of twitch tension at 2 uM measured upto 5 hrs (reference value: 62 mins).
The target is the same in experiment [4]. Put plainly: Inhibition of Clostridium botulinum Hall BoNT/A protease activity using Ac-SNKTRIDEANQRATKML-NH2 as substrate at 20 uM after 5 mins by RP-HPLC analysis. Put shortly: (§1)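 HPLC-based BoNT/A protease assay; single-point percent inhibition of protease activity at 100 or 20 μM compound.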
Experiment [5] shares this target. Put plainly: Inhibition of Clostridium botulinum Hall BoNT/A protease activity using Ac-SNKTRIDEANQRATKML-NH2 as substrate at 100 uM after 5 mins by RP-HPLC analysis. Summed up:
as §1

Sequence of Botulinum neurotoxin type A (P0DPI1 2-448 limits assumed): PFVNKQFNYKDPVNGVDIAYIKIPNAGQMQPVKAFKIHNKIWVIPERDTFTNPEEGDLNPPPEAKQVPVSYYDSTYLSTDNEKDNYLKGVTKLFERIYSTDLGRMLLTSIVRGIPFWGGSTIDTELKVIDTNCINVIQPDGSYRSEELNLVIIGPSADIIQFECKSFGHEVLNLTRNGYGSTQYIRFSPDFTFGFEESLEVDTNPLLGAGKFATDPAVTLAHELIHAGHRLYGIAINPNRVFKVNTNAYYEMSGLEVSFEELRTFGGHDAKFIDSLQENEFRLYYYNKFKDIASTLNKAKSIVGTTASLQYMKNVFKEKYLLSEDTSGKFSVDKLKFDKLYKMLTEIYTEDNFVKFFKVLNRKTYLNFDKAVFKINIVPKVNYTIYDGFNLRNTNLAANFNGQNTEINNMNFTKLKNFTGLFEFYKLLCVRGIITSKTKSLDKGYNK
Sequence of Botulinum neurotoxin type A (Clostridium botulinum (strain Hall / ATCC 3502 / NCTC 13319 / Type A)) (P0DPI1 2-448 limits assumed): as above

Usually IC50 stands for the concentration needed to halve the response being measured. The term inhibition denotes the percentage by which the read-out fell short of the control. As to `C[C@H]1Oc2cc3c(-c4c(O)cc(O)c5c(O)c6c(cc45)O[C@H](C)[C@@H](C)C6=O)c(O)cc(O)c3c(O)c2C(=O)[C@@H]1C` [CHAETOCHROMIN A], the TIME came out at 3.13 h in experiment [1] and 1.73 h in experiment [3]. In experiment [2], this compound gave a concentration for half-maximal inhibition (IC50) of 24.6 µM. Further, the inhibition in experiment [4] stood at 55%; in experiment [5], 74%.

With `CCC[C@H]1Cc2cc3c(-c4c(O)cc(O)c5c(O)c6c(cc45)C[C@H](CCC)OC6=O)c(O)cc(O)c3c(O)c2C(=O)O1`, the TIME in experiment [1] is 3.28 h; in experiment [3] it was 3.15 h. The inhibition in experiment [4] amounted to 85%; in experiment [5], 96%.

For the compound `Cc1cc(O)c2c(c1)C(=O)c1c(c(O)cc(O)c1-c1c(O)cc(O)c3c1C(=O)c1cc(C)cc(O)c1C3=O)C2=O` [SKYRIN], the results for the TIME in experiment [1] and in experiment [3] were 1.35 h and 1.07 h, respectively. In experiment [2], this compound registered an IC50 of 31.5 µM. In addition, the inhibition in experiment [4] was 40.3%; in experiment [5], 74.3%.

Consider `CCC[C@H]1Cc2cc3c(-c4c(O)cc(O)c5c(O)c6c(cc45)C[C@H](CCC)OC6=O)c(O)cc(O)c3c(O)c2C(=O)O1` (single isomer, unassigned; atropisomer) [TALARODERXINE A], for which, in experiment [2], it took 10.1 µM to reach half-maximal inhibition (IC50).

Turning to `CCOc1ccc(C(Nc2cccnc2)c2cc(Cl)c3cccnc3c2O)cc1` (racemic), the TIME in experiment [1] and in experiment [3] was 5 h throughout. The compound also showed an IC50 in experiment [2] of 2.1 µM. The inhibition turned out to be 96.2% in experiment [4] and 98% in experiment [5].

For the compound `CCC[C@H]1Cc2cc3c(-c4c(O)cc(O)c5c(O)c6c(cc45)C[C@H](CCC)OC6=O)c(O)cc(O)c3c(O)c2C(=O)O1` [TALARODERXINE A], the IC50 in experiment [2] was 3.7 µM.

On to `CCC[C@H]1Cc2cc3c(-c4c(O)cc(O)c5c(O)c6c(cc45)C[C@H](CCC)OC6=O)c(O)cc(O)c3c(O)c2C(=O)O1` (single isomer, unassigned; atropisomer), for which the TIME in experiment [1] is 1.58 h; in experiment [3], 2.9 h. Moreover, the inhibition in experiment [4] was 67%; in experiment [5], 80.3%.

Take `CC1CC(=O)c2c(cc3c(-c4c(O)cc(O)c5c(O)c6c(cc45)OC(C)CC6=O)c(O)cc(O)c3c2O)O1` (stereo not drawn) [CEPHALOCHROMIN]: the TIME in experiment [1] worked out at 0.983 h. Further, half-maximal inhibition in experiment [2] (IC50) required 29.2 µM. Further, the inhibition in experiment [4] was determined as 45%; in experiment [5], 72%.

Consider `COC(=O)[C@]12Oc3ccc(-c4ccc5c(c4O)C(=O)C4=C(O)C[C@@H](C)[C@H](O)[C@@]4(C(=O)OC)O5)c(O)c3C(=O)C1=C(O)C[C@@H](C)[C@@H]2O` [SECALONIC ACID A], for which the TIME in experiment [1] came out at 1.12 h. This compound returned a concentration for half-maximal inhibition (IC50) in experiment [2] of 28.6 µM. Besides, the figures for the inhibition in experiment [4] and in experiment [5] were 39.1% and 64.5%, respectively.

The values are drawn from ChEMBL document CHEMBL2062470, “Fungal bis-Naphthopyrones as Inhibitors of Botulinum Neurotoxin Serotype A” (ACS Med Chem Lett, 2012).
